Experimental data taken from ChEMBL document CHEMBL1145814, “Antiretroviral activity of semisynthetic derivatives of glycopeptide antibiotics” (J Med Chem, 2003).
Values after ≈ are worked out from the molar mass of the structure shown.

Experiments:
CCRF-CEM = test: Inhibitory concentration against proliferation of human T-lymphocytic (CEM) cells; assay type: functional, cell-based; conditions: Homo sapiens, CCRF-CEM
Method in brief: (§1)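 (5–7.5) × 10^4 cells per well were incubated with test compound at 37 °C in a humidified CO2 atmosphere. L1210 murine leukemia cells grew for 48 h, and CEM and Molt4/clone 8 human lymphocytes grew for 72 h. Cells were then counted with a Coulter counter. IC50 is the concentration inhibiting proliferation by 50%.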

L1210 = test: Inhibitory concentration of compound against proliferation of murine lukemia cells L1210 was determined; assay type: functional, cell-based; conditions: Mus musculus; method in brief: as §1
MOLT-4 = test: Inhibitory concentration of compound against proliferation of human T-lymphocytic cells MOLT-4/C8 was determined; assay type: functional, cell-based; method in brief: as §1
[1] = tested on: Human immunodeficiency virus 2; test: Concentration required to protect human T-lymphocytic cells against the cytopathogenicity of HIV-2; assay type: functional, organism-based; conditions: Human immunodeficiency virus 2
[2] = tested on: Human immunodeficiency virus 1; test: Effective concentration of compound required to protect human T-lymphocytic cells against the cytopathogenicity of HIV-1; assay type: functional, organism-based; conditions: Human immunodeficiency virus 1
Mus musculus [3] = organism: Mus musculus; test: Effective concentration of compound required to protect C3H/3T3 embryo murine fibroblasts against the MSV induced transformation; assay type: functional, organism-based; conditions: Mus musculus, C3H/3T3
Method in brief: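 Monolayer murine embryo fibroblast C3H/3T3 cultures were infected with Moloney murine sarcoma virus at 75 focus-forming units and cultured with test compound. Transformation was examined microscopically on day 6 postinfection. EC50 is the concentration protecting cells against MSV-induced transformation by 50%.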

Mus musculus [4] = organism: Mus musculus; test: Minimal inhibitory concentration required to cause a microscopic detectable alteration of C3H/3T3 embryo murine fibroblast cell morphology; assay type: functional
Method in brief: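 Uninfected C3H/3T3 murine embryo fibroblast cultures were exposed to test compound and checked microscopically for changes in cell morphology. The MIC is the concentration causing a microscopically detectable alteration of morphology.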

With `COC(=O)[C@H]1NC(=O)C2NC(=O)C(NC(=O)[C@@H]3NC(=O)[C@H]4NC(=O)[C@H](NC(=O)[C@H](N)c5ccc(O)c(c5)Oc5cc4cc(O)c5C)[C@H](O)c4ccc(cc4)Oc4cc3cc(c4OC3OC(CO[C@H]4O[C@H](C)[C@@H](O)[C@@H](O)[C@@H]4O)C(O)C(O)C3OC3OC(CO)C(O)C(O)C3OC3OCC(O)C(O)C3O)Oc3ccc(cc3)[C@H]2O[C@@H]2C[C@@H](N)[C@@H](O)[C@@H](C)O2)c2ccc(O)c(c2)-c2c(O[C@@H]3O[C@H](CO)[C@@H](O)[C@@H](O)[C@@H]3O)cc(O)cc21` (stereo partly specified) the IC50 (CCRF-CEM) was > 500 µM, the IC50 (L1210) was > 500 µM and the IC50 (MOLT-4) was > 500 µM. For the same compound, the EC50 [1] was > 250 µM, the EC50 [2] was > 250 µM and the EC50 (Mus musculus [3]) was > 100 µM. For the same compound, the MIC (Mus musculus [4]) was > 100 µM.

With `COC(=O)[C@@H]1NC(=O)C2NC(=O)C(NC(=O)C3NC(=O)C4NC(=O)C(Cc5ccc(c(Cl)c5)Oc5cc3cc(c5O)Oc3ccc(cc3Cl)C2O)NC(=O)C(N)c2ccc(O)c(c2)Oc2cc(O)cc4c2)c2ccc(O)c(c2)-c2c(O)cc(O)cc21` (stereo partly specified) the IC50 (CCRF-CEM) was 248 µM, the IC50 (L1210) was 364 µM and the IC50 (MOLT-4) was > 500 µM. For the same compound, the EC50 [1] was 15 µM, the EC50 [2] was 9.5 µM and the EC50 (Mus musculus [3]) was 12 µM. For the same compound, the MIC (Mus musculus [4]) was > 100 µM.

With `CNC1C(=O)NC2Cc3ccc(cc3)Oc3cc4cc(c3O)Oc3ccc(cc3Cl)C(O)C3NC(=O)C(NC(=O)C4NC(=O)C(NC2=O)c2cc(cc(O)c2Cl)Oc2cc1ccc2O)c1ccc(O)c(c1)-c1c(O)cc(O)cc1[C@H](C(=O)O)NC3=O` (stereo partly specified) the IC50 (CCRF-CEM) was > 500 µM, the IC50 (L1210) was > 500 µM and the IC50 (MOLT-4) was > 500 µM. For the same compound, the EC50 [1] was > 50 µM, the EC50 [2] was 40 µM and the EC50 (Mus musculus [3]) was 82 µM. The MIC (Mus musculus [4]) was > 100 µM.

With `CN[C@@H](CC(C)C)C(=O)NC1C(=O)N[C@@H](CC(N)=O)C(=O)NC2C(=O)NC3C(=O)NC(C(=O)N[C@@H](C(=O)O)c4cc(O)cc(O)c4-c4cc3ccc4O)C(O)c3ccc(c(Cl)c3)Oc3cc2cc(c3O)Oc2ccc(cc2Cl)C1O` (stereo partly specified) the IC50 (CCRF-CEM) was > 500 µM, the IC50 (L1210) was > 500 µM and the IC50 (MOLT-4) was > 500 µM. For the same compound, the EC50 [1] was > 250 µM, the EC50 [2] was 65 µM and the EC50 (Mus musculus [3]) was > 100 µM. For the same compound, the MIC (Mus musculus [4]) was > 100 µM.

With `CNC(=O)[C@@H]1NC(=O)C2NC(=O)C(NC(=O)C3NC(=O)C(CC(N)=O)NC(=O)C(NC(=O)C(CC(C)C)NC)C(O)c4ccc(c(Cl)c4)Oc4cc3cc(c4O)Oc3ccc(cc3)C2O)c2ccc(O)c(c2)-c2c1cc(O)c(CN1CCN(Cc3ccc(-c4ccccc4)cc3)CC1)c2O` (stereo partly specified) the IC50 (CCRF-CEM) was > 100 µM, the IC50 (L1210) was > 100 µM and the IC50 (MOLT-4) was > 100 µM. The EC50 [1] was 5.5 µM, the EC50 [2] was 4 µM and the EC50 (Mus musculus [3]) was 12 µM. For the same compound, the MIC (Mus musculus [4]) was > 100 µM.

For `CNC(=O)[C@@H]1NC(=O)C2NC(=O)C(NC(=O)C3NC(=O)C4NC(=O)C(NC(=O)C(N)c5ccc(O)c(c5)Oc5cc(O)cc4c5)C(O)c4ccc(c(Cl)c4)Oc4cc3cc(c4O[C@@H]3O[C@@H](CO)[C@@H](O)[C@H](O)[C@@H]3NC(=O)CCCCCCC(C)C)Oc3ccc(cc3Cl)C2O[C@@H]2O[C@@H](CO)[C@@H](O)[C@H](O)[C@@H]2NC(C)=O)c2ccc(O)c(c2)-c2c(O[C@H]3O[C@H](CO)[C@@H](O)[C@@H](O)[C@@H]3O)cc(O)cc21` (stereo partly specified), the IC50 (CCRF-CEM) was > 500 µM, the IC50 (L1210) was > 500 µM and the IC50 (MOLT-4) was > 500 µM. It also gave an EC50 [1] of 190 µM, an EC50 [2] of 80 µM and an EC50 (Mus musculus [3]) of 75 µM. The MIC (Mus musculus [4]) was > 100 µM.

In the case of `CCCCc1ccc(CNC2C(Oc3c4cc5cc3Oc3ccc(cc3Cl)C(O)C3NC(=O)C(NC(=O)C5NC(=O)C5NC(=O)C(Cc6ccc(cc6)O4)NC(=O)C(NC)c4ccc(O)c(c4)Oc4cc(O)c(Cl)c5c4)c4ccc(O)c(c4)-c4c(O)cc(O)cc4[C@H](C(=O)NCCCN(C)C)NC3=O)OC(C(=O)NCCCN(C)C)C(O)C2O)cc1` (stereo partly specified), the IC50 (CCRF-CEM) is reported as > 250 µM, the IC50 (L1210) is reported as 36 µM and the IC50 (MOLT-4) is reported as 66 µM. The EC50 [1] was > 50 µM, the EC50 [2] was 12 µM and the EC50 (Mus musculus [3]) was > 20 µM. For the same compound, the MIC (Mus musculus [4]) was > 100 µM.

`CN[C@H](CC(C)C)C(=O)N[C@H]1C(=O)N[C@@H](CC(N)=O)C(=O)N[C@H]2C(=O)N[C@H]3C(=O)N[C@H](C(=O)N[C@H](C(=O)O)c4cc(O)c(CNCc5ccc(-c6ccc(Cl)cc6)cc5)c(O)c4-c4cc3ccc4O)[C@H](O[C@H]3C[C@](C)(N)[C@@H](O)[C@H](C)O3)c3ccc(cc3)Oc3cc2cc(c3O[C@@H]2O[C@H](CO)[C@@H](O)[C@H](O)[C@H]2O[C@H]2C[C@](C)(N)[C@@H](O)[C@H](C)O2)Oc2ccc(cc2Cl)[C@H]1O` was tested, and the IC50 (CCRF-CEM) was 106 µM, the IC50 (L1210) was 136 µM and the IC50 (MOLT-4) was 72 µM. For the same compound, the EC50 [1] was > 50 µM, the EC50 [2] was 22 µM and the EC50 (Mus musculus [3]) was > 4 µM. The MIC (Mus musculus [4]) was > 20 µM.

In the case of `CN[C@H](CC(C)C)C(=O)N[C@H]1C(=O)N[C@@H](CC(N)=O)C(=O)N[C@H]2C(=O)N[C@H]3C(=O)N[C@H](C(=O)N[C@H](C(=O)NCc4ccc(-c5ccccc5)cc4)c4cc(O)cc(O)c4-c4cc3ccc4O)[C@H](O[C@H]3C[C@](C)(N)[C@@H](O)[C@H](C)O3)c3ccc(cc3)Oc3cc2cc(c3O[C@@H]2O[C@H](CO)[C@@H](O)[C@H](O)[C@H]2O[C@H]2C[C@](C)(N)[C@@H](O)[C@H](C)O2)Oc2ccc(cc2Cl)[C@H]1O`, the IC50 (CCRF-CEM) is reported as 35 µM, the IC50 (L1210) is reported as 41 µM and the IC50 (MOLT-4) is reported as 34 µM. For the same compound, the EC50 [1] was > 10 µM, the EC50 [2] was > 10 µM and the EC50 (Mus musculus [3]) was > 0.8 µM. It also gave an MIC (Mus musculus [4]) of 4 µM (≈ 6.89 µg/mL).

`CCCCc1ccc(CNC2C(Oc3c4cc5cc3Oc3ccc(cc3Cl)C(O)C3NC(=O)C(NC(=O)C5NC(=O)C5NC(=O)C(Cc6ccc(cc6)O4)NC(=O)C(NC)c4ccc(O)c(c4)Oc4cc(O)c(Cl)c5c4)c4ccc(O)c(c4)-c4c(cc(O)c(CN5CCN(Cc6ccc(-c7ccccc7)cc6)CC5)c4O)[C@H](C(=O)NCCCN(C)C)NC3=O)OC(C(=O)NCCCN(C)C)C(O)C2O)cc1` (stereo partly specified) was tested, and the IC50 (CCRF-CEM) was 212 µM, the IC50 (L1210) was 25 µM and the IC50 (MOLT-4) was 35 µM. For the same compound, the EC50 [1] was 20 µM, the EC50 [2] was 3.5 µM and the EC50 (Mus musculus [3]) was > 4 µM. For the same compound, the MIC (Mus musculus [4]) was 20 µM (≈ 39.3 µg/mL).

`CCCCOc1ccc(CNC2C(Oc3c4cc5cc3Oc3ccc(cc3Cl)C(O)C3NC(=O)C(NC(=O)C5NC(=O)C5NC(=O)C(Cc6ccc(cc6)O4)NC(=O)C(N(C)Cc4ccc(OCCCC)cc4)c4ccc(O)c(c4)Oc4cc(O)c(Cl)c5c4)c4ccc(O)c(c4)-c4c(O)cc(O)cc4[C@H](C(=O)NCCCN(C)C)NC3=O)OC(C(=O)NCCCN(C)C)C(O)C2O)cc1` (stereo partly specified) gave an IC50 (CCRF-CEM) of 80 µM, an IC50 (L1210) of 20 µM and an IC50 (MOLT-4) of 18 µM. The EC50 [1] was > 10 µM, the EC50 [2] was 5 µM and the EC50 (Mus musculus [3]) was > 4 µM. It also gave an MIC (Mus musculus [4]) of 20 µM (≈ 37.6 µg/mL).

With `CC(=O)N[C@@H]1[C@H](OC2c3ccc(c(Cl)c3)Oc3cc4cc(c3O[C@@H]3O[C@@H](CO)[C@@H](O)[C@H](O)[C@@H]3NC(=O)CCCCCCC(C)C)Oc3ccc(cc3Cl)C(O)C3NC(=O)C(N)c5ccc(O)c(c5)Oc5cc(O)cc(c5)C(NC3=O)C(=O)NC4C(=O)NC3C(=O)NC2C(=O)N[C@@H](C(=O)O)c2cc(O)cc(O[C@H]4O[C@H](CO)[C@@H](O)[C@@H](O)[C@@H]4O)c2-c2cc3ccc2O)O[C@@H](CO)[C@@H](O)[C@@H]1O` (stereo partly specified) the IC50 (CCRF-CEM) was > 500 µM, the IC50 (L1210) was > 500 µM and the IC50 (MOLT-4) was > 500 µM. The EC50 [1] was 100 µM, the EC50 [2] was 17 µM and the EC50 (Mus musculus [3]) was > 100 µM. The MIC (Mus musculus [4]) was > 100 µM.

`CCCCCCCCCCNC(=O)[C@H]1NC(=O)[C@H]2NC(=O)[C@H](NC(=O)[C@@H]3NC(=O)[C@H](CC(N)=O)NC(=O)[C@H](NC(=O)[C@@H](CC(C)C)NC)[C@H](O)c4ccc(c(Cl)c4)Oc4cc3cc(c4O[C@@H]3O[C@H](CO)[C@@H](O)[C@H](O)[C@H]3O[C@H]3C[C@](C)(N)C(O)[C@H](C)O3)Oc3ccc(cc3Cl)[C@H]2O)c2ccc(O)c(c2)-c2c(O)cc(O)cc21` (stereo partly specified) was tested, and the IC50 (CCRF-CEM) was 30 µM, the IC50 (L1210) was 30 µM and the IC50 (MOLT-4) was > 10 µM. For the same compound, the EC50 [1] was > 10 µM, the EC50 [2] was > 10 µM and the EC50 (Mus musculus [3]) was > 4 µM. It also gave an MIC (Mus musculus [4]) of 20 µM (≈ 31.8 µg/mL).
